The source made the active and inactive calls. The rule behind the calls is not given here.
Legend:
[1] = biological target: T1, Protein cereblon/3-hydroxy-3-methylglutaryl-coenzyme A reductase (Cricetulus griseus, UniProt P00347+G3H338); test: Protac activity at CRBN/HMGCR in Insig-1/Insig-2 deficient Chinese hamster SRD15 cells assessed as induction of HMGCR degradation after 16 hrs by immunoblotting analysis
T1 sequence (P00347 whole entry): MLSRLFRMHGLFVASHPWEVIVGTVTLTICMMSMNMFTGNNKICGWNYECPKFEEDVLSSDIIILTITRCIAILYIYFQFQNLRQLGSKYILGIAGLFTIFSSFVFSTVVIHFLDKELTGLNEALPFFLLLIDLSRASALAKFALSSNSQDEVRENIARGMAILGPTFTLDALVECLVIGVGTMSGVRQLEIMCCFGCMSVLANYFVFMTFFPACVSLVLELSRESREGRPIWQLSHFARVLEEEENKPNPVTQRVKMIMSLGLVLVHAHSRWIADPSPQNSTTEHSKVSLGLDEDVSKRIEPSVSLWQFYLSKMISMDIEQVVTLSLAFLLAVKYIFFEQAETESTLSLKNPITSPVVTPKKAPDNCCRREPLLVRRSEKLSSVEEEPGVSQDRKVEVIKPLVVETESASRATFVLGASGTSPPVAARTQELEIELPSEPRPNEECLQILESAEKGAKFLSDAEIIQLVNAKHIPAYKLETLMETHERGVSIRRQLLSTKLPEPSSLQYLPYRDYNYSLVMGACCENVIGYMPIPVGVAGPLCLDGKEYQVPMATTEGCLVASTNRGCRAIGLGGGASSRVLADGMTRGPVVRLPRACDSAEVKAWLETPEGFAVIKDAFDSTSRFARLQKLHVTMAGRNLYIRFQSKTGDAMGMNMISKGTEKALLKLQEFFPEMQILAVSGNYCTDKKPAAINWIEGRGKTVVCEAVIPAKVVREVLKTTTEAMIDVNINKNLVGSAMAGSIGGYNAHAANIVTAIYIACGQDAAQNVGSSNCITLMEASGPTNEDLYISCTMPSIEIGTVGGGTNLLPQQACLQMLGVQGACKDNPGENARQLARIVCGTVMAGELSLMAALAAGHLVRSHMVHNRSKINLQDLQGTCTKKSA
T1 sequence (G3H338 whole entry): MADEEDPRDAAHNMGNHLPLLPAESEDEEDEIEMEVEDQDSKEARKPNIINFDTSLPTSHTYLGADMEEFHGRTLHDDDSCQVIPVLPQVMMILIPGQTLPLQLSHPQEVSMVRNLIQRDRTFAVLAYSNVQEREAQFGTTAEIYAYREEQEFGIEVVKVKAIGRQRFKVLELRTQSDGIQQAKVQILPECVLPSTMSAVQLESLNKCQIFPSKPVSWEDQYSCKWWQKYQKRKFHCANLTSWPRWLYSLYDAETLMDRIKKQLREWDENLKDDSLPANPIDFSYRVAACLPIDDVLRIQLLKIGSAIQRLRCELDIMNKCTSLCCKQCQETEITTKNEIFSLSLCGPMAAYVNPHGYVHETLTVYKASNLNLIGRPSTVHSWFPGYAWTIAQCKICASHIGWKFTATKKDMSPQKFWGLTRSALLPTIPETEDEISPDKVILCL
Procedure, shortened: (§1)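 SRD15 cells treated with compound at varying concentrations for 16 h, final DMSO ≤0.1%; RIPA lysates (Lowry protein) immunoblotted for HMGCR, densitometry normalized to actin, DMSO set to 1; DC50 = concentration giving 50% loss versus DMSO, fitted to dose-response curve, mean of 3 independent experiments.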

[2] = biological target: T2, Sterol regulatory element-binding protein 2 (Mus musculus) (UniProt Q3U1N2); test: Activation of SREBP2 pathway in mouse primary hepatocytes assessed as increase in LDLR mRNA expression at 0.01 to 1 uM afer 16 hrs by quantitative real-time PCR analysis; assay type: cell-based
T2 sequence (whole entry): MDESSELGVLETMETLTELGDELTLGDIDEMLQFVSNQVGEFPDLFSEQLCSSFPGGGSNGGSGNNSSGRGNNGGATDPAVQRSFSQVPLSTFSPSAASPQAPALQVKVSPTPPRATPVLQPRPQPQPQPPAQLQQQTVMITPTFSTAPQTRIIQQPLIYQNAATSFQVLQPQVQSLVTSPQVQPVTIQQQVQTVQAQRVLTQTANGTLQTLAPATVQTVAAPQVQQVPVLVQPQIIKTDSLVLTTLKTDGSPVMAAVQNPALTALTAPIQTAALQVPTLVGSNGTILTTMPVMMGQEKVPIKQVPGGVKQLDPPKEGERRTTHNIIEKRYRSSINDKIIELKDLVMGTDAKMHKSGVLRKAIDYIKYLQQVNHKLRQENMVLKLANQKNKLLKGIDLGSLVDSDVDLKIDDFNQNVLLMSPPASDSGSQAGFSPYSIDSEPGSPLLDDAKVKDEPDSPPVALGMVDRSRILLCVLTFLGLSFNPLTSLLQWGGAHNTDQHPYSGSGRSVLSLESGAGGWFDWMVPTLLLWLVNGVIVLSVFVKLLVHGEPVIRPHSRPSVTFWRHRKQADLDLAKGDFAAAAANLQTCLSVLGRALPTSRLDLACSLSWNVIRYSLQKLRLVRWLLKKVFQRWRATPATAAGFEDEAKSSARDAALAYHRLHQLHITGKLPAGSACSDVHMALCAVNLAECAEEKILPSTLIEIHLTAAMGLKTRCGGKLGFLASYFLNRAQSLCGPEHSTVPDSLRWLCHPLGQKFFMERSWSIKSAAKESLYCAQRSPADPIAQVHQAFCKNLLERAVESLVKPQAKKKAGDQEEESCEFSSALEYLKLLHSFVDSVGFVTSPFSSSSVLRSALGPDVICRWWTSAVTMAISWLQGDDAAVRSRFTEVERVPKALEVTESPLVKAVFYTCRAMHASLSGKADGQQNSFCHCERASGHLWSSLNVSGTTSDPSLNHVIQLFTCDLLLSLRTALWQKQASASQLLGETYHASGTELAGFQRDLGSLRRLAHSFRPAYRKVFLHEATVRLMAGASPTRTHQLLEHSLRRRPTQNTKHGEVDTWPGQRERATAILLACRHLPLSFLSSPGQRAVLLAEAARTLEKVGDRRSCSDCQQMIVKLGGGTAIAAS

[3] = biological target: T2, Sterol regulatory element-binding protein 2 (Mus musculus); test: Activation of SREBP2 pathway in mouse primary hepatocytes assessed as increase in HMGCR mRNA expression at 0.01 to 1 uM afer 16 hrs by quantitative real-time PCR analysis; assay type: cell-based
[4] = biological target: T3, Protein cereblon/3-hydroxy-3-methylglutaryl-coenzyme A reductase (Cricetulus griseus) (UniProt P00347+G3H338); test: Protac activity at CRBN/HMGCR in Insig-1/Insig-2 deficient Chinese hamster SRD15 cells assessed as induction of HMGCR degradation at 0.01 to 1 uM after 16 hrs by immunoblotting analysis; procedure, shortened: as §1
[5] = biological target: T4, Thioredoxin domain-containing protein 11 (Homo sapiens) (UniProt Q6PKC3); test: Activation of TXNDC11 (unknown origin)
T4 sequence (whole entry): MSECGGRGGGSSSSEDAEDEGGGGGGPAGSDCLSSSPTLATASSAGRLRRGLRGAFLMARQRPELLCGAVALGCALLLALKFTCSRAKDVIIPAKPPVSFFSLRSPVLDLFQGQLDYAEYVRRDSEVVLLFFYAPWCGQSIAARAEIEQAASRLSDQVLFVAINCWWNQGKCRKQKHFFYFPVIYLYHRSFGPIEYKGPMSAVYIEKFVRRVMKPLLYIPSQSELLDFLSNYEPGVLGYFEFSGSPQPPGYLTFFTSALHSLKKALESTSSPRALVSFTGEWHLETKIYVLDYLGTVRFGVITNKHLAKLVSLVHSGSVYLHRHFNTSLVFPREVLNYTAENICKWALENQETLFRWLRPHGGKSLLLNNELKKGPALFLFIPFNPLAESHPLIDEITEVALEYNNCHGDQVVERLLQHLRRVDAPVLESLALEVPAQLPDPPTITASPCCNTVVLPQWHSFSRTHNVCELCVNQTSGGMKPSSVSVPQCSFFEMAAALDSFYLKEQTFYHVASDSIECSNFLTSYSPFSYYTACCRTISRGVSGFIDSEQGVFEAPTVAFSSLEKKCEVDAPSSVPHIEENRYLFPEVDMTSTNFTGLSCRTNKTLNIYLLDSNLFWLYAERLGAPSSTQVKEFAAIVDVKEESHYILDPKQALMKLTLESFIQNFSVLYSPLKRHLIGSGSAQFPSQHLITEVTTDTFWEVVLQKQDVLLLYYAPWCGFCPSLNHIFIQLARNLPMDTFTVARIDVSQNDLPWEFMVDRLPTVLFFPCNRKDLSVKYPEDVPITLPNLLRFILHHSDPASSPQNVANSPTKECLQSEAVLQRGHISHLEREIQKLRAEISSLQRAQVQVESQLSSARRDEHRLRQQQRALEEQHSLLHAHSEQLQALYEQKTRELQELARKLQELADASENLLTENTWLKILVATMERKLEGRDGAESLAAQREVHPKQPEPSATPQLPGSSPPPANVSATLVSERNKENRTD

[6] = tested on: Huh-7; test: Inhibition of cholesterol biosynthesis in human HuH7 cells preincubated for 14 hrs and followed by addition of 14C-acetate and measured after 2 hrs by TL method; assay type: functional, cell-based
Procedure, shortened: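 Sterol-depleted Huh7 cells (Medium B plus 5% lipoprotein-deficient serum) treated at varying concentrations for 14 h, pulse-labelled with ¹⁴C-acetate 1 μCi/μL for 2 h, washed, lysed in 0.1 M NaOH; lipids separated by TLC, ¹⁴C-cholesterol read by phosphorimager, DMSO set to 1.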

[7] = biological target: T3, Protein cereblon/3-hydroxy-3-methylglutaryl-coenzyme A reductase (Cricetulus griseus); test: Protac activity at CRBN/HMGCR in Insig-1/Insig-2 deficient Chinese hamster SRD15 cells assessed as induction of HMGCR degradation at 3 uM after 16 hrs by immunoblotting analysis; procedure, shortened: as §1

In the case of `CC(C)c1c(C(=O)Nc2ccccc2)c(-c2cccc(OCCCCc3cn(CCCCCCCNc4cccc5c4C(=O)N(C4CCC(=O)NC4=O)C5=O)nn3)c2)c(-c2ccc(F)cc2)n1CC[C@@H](O)C[C@@H](O)CC(=O)O` (stereo partly specified), the DC50 [1] is reported as 0.3 µM, the Activity [2] is reported as “Active” and the Activity [3] is reported as “Active”.

`CC(C)c1c(C(=O)Nc2ccccc2)c(-c2cccc(OCCCc3cn(CCCCCCCNc4cccc5c4C(=O)N(C4CCC(=O)NC4=O)C5=O)nn3)c2)c(-c2ccc(F)cc2)n1CC[C@@H](O)C[C@@H](O)CC(=O)O` (stereo partly specified) was tested, and the DC50 [1] was 0.2 µM, the Activity [2] was “Active” and the Activity [3] was “Active”.

With `C#CCCCCOc1cccc(-c2c(C(=O)Nc3ccccc3)c(C(C)C)n(CC[C@@H](O)C[C@@H](O)CC(=O)O)c2-c2ccc(F)cc2)c1` the Activity [4] was “inactive”.

With `C#CCCCCCOc1cccc(-c2c(C(=O)Nc3ccccc3)c(C(C)C)n(CC[C@@H](O)C[C@@H](O)CC(=O)O)c2-c2ccc(F)cc2)c1` the Activity [4] was “inactive”.

With `CC(C)c1c(C(=O)Nc2ccccc2)c(-c2cccc(OCCCCCc3cn(CCCCCCCNc4cccc5c4C(=O)N(C4CCC(=O)NC4=O)C5=O)nn3)c2)c(-c2ccc(F)cc2)n1CC[C@@H](O)C[C@@H](O)CC(=O)O` (stereo partly specified) the DC50 [1] was 0.4 µM, the Activity [2] was “Active” and the Activity [3] was “Active”.

`C#CCCCOc1cccc(-c2c(C(=O)Nc3ccccc3)c(C(C)C)n(CC[C@@H](O)C[C@@H](O)CC(=O)O)c2-c2ccc(F)cc2)c1` was tested, and the Activity [4] was “inactive”.

With `CC(C)c1c(C(=O)Nc2ccccc2)c(-c2ccccc2)c(-c2ccc(F)cc2)n1CC[C@@H](O)C[C@@H](O)CC(=O)O` the fold change (FC) [5] was 108 and the inhibition [6] was “Active”.

`CC(C)c1c(C(=O)Nc2ccccc2)c(-c2cccc(OCCCc3cn(CCCCCCNc4cccc5c4C(=O)N(C4CCC(=O)NC4=O)C5=O)nn3)c2)c(-c2ccc(F)cc2)n1CC[C@@H](O)C[C@@H](O)CC(=O)O` (stereo partly specified) was tested, and the DC50 [1] was 0.4 µM, the Activity [2] was “Active” and the Activity [3] was “Active”.

For `C#CCOc1cccc(-c2c(C(=O)Nc3ccccc3)c(C(C)C)n(CC[C@@H](O)C[C@@H](O)CC(=O)O)c2-c2ccc(F)cc2)c1`, the Activity [4] was “inactive”.

For `CC(C)c1c(C(=O)Nc2ccccc2)c(-c2cccc(OCCCc3cn(CCOCCOCCOCCOCCNc4ccc5c(c4)C(=O)N(C4CCC(=O)NC4=O)C5=O)nn3)c2)c(-c2ccc(F)cc2)n1CC[C@@H](O)C[C@@H](O)CC(=O)O` (stereo partly specified), the DC50 [1] was 0.3 µM and the Activity [7] was “inactive”.

`CC(C)c1c(C(=O)Nc2ccccc2)c(-c2cccc(OCCCc3cn(CCCOCCCc4cccc5c4CN(C4CCC(=O)NC4=O)C5=O)nn3)c2)c(-c2ccc(F)cc2)n1CC[C@@H](O)C[C@@H](O)CC(=O)O` (stereo partly specified) showed a DC50 [1] greater than 3 µM.
